In brackets after ≈: the same amount, converted by molar mass.
Legend:
Staphylococcus aureus [1] = test: Bacteriostatic activity against linezolid-resistant Staphylococcus aureus SA040L infected in THP1 cells after 24 hrs; format: functional, THP-1
How it was run: (§1)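 Human THP-1 myelomonocytic (macrophage-like) cells infected with S. aureus, then exposed 24 h to a range of antibiotic concentrations. CFU change was measured against the initial inoculum. A sigmoidal dose-response curve was fitted to give Emin, Emax and EC50, and the apparent static concentration (Cs) was taken from the fit.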

Staphylococcus aureus [2] = test: Antimicrobial activity against linezolid-susceptible Staphylococcus aureus ATCC 33591 infected in THP1 cells after 24 hrs; format: functional, organism-based; conditions: ATCC 33591, THP-1, 24 h
How it was run: (§2)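 Bacteria were phagocytosed by human THP-1 macrophage-like cells, then exposed to a range of drug concentrations for a fixed time: 24 h for S. aureus, S. epidermidis and L. monocytogenes, 48 h for L. pneumophila. Change in CFU versus the initial inoculum was fitted with a sigmoidal curve to give Emin, Emax (relative maximal efficacy), EC50 and static concentration (Cs).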

Staphylococcus aureus [3] = test: Bacteriostatic activity against linezolid-susceptible Staphylococcus aureus SA238 after 24 hrs; format: functional
How it was run: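 Extracellular concentration-response in Mueller-Hinton broth over 24 h. Change in CFU was fitted to a sigmoidal function, and the apparent static concentration (Cs) was derived from the fit.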

Staphylococcus aureus [4] = test: Antimicrobial activity against hospital acquired methicillin-resistant, vancomycin resistant Staphylococcus aureus VRS2 after 24 hrs; format: functional; conditions: VRS2, 24 h
Staphylococcus aureus [5] = test: Antimicrobial activity against linezolid-susceptible Staphylococcus aureus NRS18 infected in THP1 cells assessed as log reduction in bacterial count after 24 hrs; format: functional, THP-1; how it was run: as §2
Staphylococcus aureus [6] = test: Antimicrobial activity against hospital acquired methicillin-resistant Staphylococcus aureus ATCC 33591 after 24 hrs; format: functional; conditions: ATCC 33591, 24 h
Staphylococcus aureus [7] = test: Antimicrobial activity against linezolid-susceptible Staphylococcus aureus SA238 infected in THP-1 cells at pH 5.5 after 24 hrs; format: functional, organism-based; conditions: SA238, THP-1, 24 h
Staphylococcus aureus [8] = test: Antimicrobial activity against linezolid-susceptible Staphylococcus aureus NRS18 infected in THP1 cells after 24 hrs; format: functional, organism-based; conditions: NRS18, THP-1, 24 h; how it was run: as §2
Staphylococcus aureus [9] = test: Antimicrobial activity against hospital acquired methicillin-resistant, vancomycin resistant Staphylococcus aureus VRS1 after 24 hrs; format: functional; conditions: VRS1, 24 h
Staphylococcus aureus [10] = test: Antimicrobial activity against linezolid-susceptible Staphylococcus aureus SA238 infected in THP1 cells assessed as log reduction in bacterial count after 24 hrs; format: functional, THP-1; how it was run: as §2
Staphylococcus aureus [11] = test: Antimicrobial activity against Staphylococcus aureus infected in THP1 cells after 24 hrs; format: functional, organism-based; conditions: THP-1, 24 h; how it was run: as §2
Staphylococcus aureus [12] = test: Bacteriostatic activity against linezolid-susceptible Staphylococcus aureus NRS18 infected in THP1 cells after 24 hrs; format: functional, THP-1; how it was run: as §1
Staphylococcus aureus [13] = test: Antimicrobial activity against linezolid-resistant Staphylococcus aureus SA238L infected in THP1 cells after 24 hrs; format: functional, organism-based; conditions: THP-1, 24 h; how it was run: as §2
Listeria monocytogenes [14] = test: Antimicrobial activity against Listeria monocytogenes infected in THP1 cells after 24 hrs; format: functional, organism-based; conditions: THP-1, 24 h; how it was run: as §2
Staphylococcus aureus [15] = test: Antimicrobial activity against linezolid resistant methicillin-susceptible Staphylococcus aureus SA040L after 24 hrs; format: functional
Legionella pneumophila [16] = test: Bacteriostatic activity against Legionella pneumophila ATCC 33153 infected in THP1 cells after 48hrs; format: functional, THP-1; how it was run: as §2
Staphylococcus aureus [17] = test: Bacteriostatic activity against Staphylococcus aureus infected in THP1 cells after 24 hrs; format: functional, THP-1; how it was run: as §2
Staphylococcus aureus [18] = test: Antimicrobial activity against linezolid-susceptible Staphylococcus aureus SA238 infected in THP1 cells at pH 7.4 after 24 hrs; format: functional, organism-based; conditions: SA238, THP-1, 24 h
Staphylococcus aureus [19] = test: Antimicrobial activity against linezolid-susceptible Staphylococcus aureus ATCC 33591 infected in THP1 cells assessed as log reduction in bacterial count after 24 hrs; format: functional, THP-1; how it was run: as §2
Staphylococcus aureus [20] = test: Antimicrobial activity against linezolid-susceptible Staphylococcus aureus ATCC 25923 infected in THP1 cells after 24 hrs; format: functional, organism-based; conditions: ATCC 25923, THP-1, 24 h; how it was run: as §2
Staphylococcus aureus [21] = test: Antimicrobial activity against linezolid-susceptible Staphylococcus aureus SA238 infected in THP1 cells after 24 hrs; format: functional, organism-based; conditions: SA238, THP-1, 24 h; how it was run: as §2
Staphylococcus aureus [22] = test: Antimicrobial activity against linezolid-susceptible Staphylococcus aureus NRS384 infected in THP1 cells assessed as log reduction in bacterial count after 24 hrs; format: functional, THP-1; how it was run: as §2
Staphylococcus aureus [23] = test: Antimicrobial activity against linezolid-susceptible Staphylococcus aureus SA040 infected in THP1 cells after 24 hrs; format: functional, organism-based; conditions: SA040, THP-1, 24 h; how it was run: as §2
Staphylococcus aureus [24] = test: Bacteriostatic activity against linezolid-susceptible Staphylococcus aureus SA238 infected in THP1 cells at pH 7.4 after 24 hrs; format: functional, THP-1
Staphylococcus aureus [25] = test: Bacteriostatic activity against linezolid-susceptible Staphylococcus aureus ATCC 25923 infected in THP1 cells after 24 hrs; format: functional, THP-1; how it was run: as §1
Legionella pneumophila [26] = test: Antimicrobial activity against Legionella pneumophila ATCC 33153 infected in THP1 cells after 48hrs; format: functional, organism-based; conditions: ATCC 33153, THP-1, 48 h; how it was run: as §2
Staphylococcus aureus [27] = test: Bacteriostatic activity against linezolid-susceptible Staphylococcus aureus SA238 infected in THP1 cells after 24 hrs; format: functional, THP-1; how it was run: as §1
Staphylococcus aureus [28] = test: Bacteriostatic activity against linezolid-susceptible Staphylococcus aureus SA040 infected in THP1 cells after 24 hrs; format: functional, THP-1; how it was run: as §1
Staphylococcus aureus [29] = test: Bacteriostatic activity against linezolid-susceptible Staphylococcus aureus NRS384 infected in THP1 cells after 24 hrs; format: functional, THP-1; how it was run: as §1
[30] = tested on: Staphylococcus epidermidis; test: Antimicrobial activity against Staphylococcus epidermidis infected in THP1 cells after 24 hrs; format: functional, organism-based; conditions: THP-1, 24 h; how it was run: as §2
Staphylococcus aureus [31] = test: Antimicrobial activity against linezolid-resistant Staphylococcus aureus SA040L infected in THP1 cells assessed as log reduction in bacterial count after 24 hrs; format: functional, THP-1; how it was run: as §2
Staphylococcus aureus [32] = test: Antimicrobial activity against linezolid-susceptible Staphylococcus aureus SA238 after 24 hrs; format: functional, organism-based; conditions: SA238, 24 h
Staphylococcus aureus [33] = test: Antimicrobial activity against linezolid-susceptible Staphylococcus aureus NRS384 infected in THP1 cells after 24 hrs; format: functional, organism-based; conditions: NRS384, THP-1, 24 h; how it was run: as §2
Staphylococcus aureus [34] = test: Bacteriostatic activity against linezolid-susceptible Staphylococcus aureus ATCC 33591 infected in THP1 cells after 24 hrs; format: functional, THP-1; how it was run: as §1
Staphylococcus aureus [35] = test: Antimicrobial activity against linezolid-susceptible Staphylococcus aureus ATCC 25923 infected in THP1 cells assessed as log reduction in bacterial count after 24 hrs; format: functional, THP-1; how it was run: as §2
Listeria monocytogenes [36] = test: Antimicrobial activity against Listeria monocytogenes EGD after 24 hrs; format: functional
Listeria monocytogenes [37] = test: Bacteriostatic activity against Listeria monocytogenes EGD infected in THP1 cells after 24 hrs; format: functional, THP-1; how it was run: as §2
Staphylococcus aureus [38] = test: Antimicrobial activity against linezolid-resistant Staphylococcus aureus SA040L infected in THP1 cells after 24 hrs; format: functional, organism-based; conditions: THP-1, 24 h; how it was run: as §2
[39] = tested on: Staphylococcus epidermidis; test: Antimicrobial activity against Staphylococcus epidermidis SA362 after 24 hrs; format: functional; conditions: SA362, 24 h
[40] = tested on: Staphylococcus epidermidis; test: Bacteriostatic activity against Staphylococcus epidermidis infected in THP1 cells after 24 hrs; format: functional, THP-1; how it was run: as §2
Legionella pneumophila [41] = test: Antimicrobial activity against Legionella pneumophila ATCC 33153 after 48 hrs; format: functional; conditions: ATCC 33153, 48 h
Staphylococcus aureus [42] = test: Bacteriostatic activity against linezolid-resistant Staphylococcus aureus SA238L infected in THP1 cells after 24 hrs; format: functional, THP-1; how it was run: as §1
Staphylococcus aureus [43] = test: Antimicrobial activity against linezolid-resistant Staphylococcus aureus SA238L infected in THP1 cells assessed as log reduction in bacterial count after 24 hrs; format: functional, THP-1; how it was run: as §2
Staphylococcus aureus [44] = test: Bacteriostatic activity against linezolid-susceptible Staphylococcus aureus SA238 infected in THP1 cells at pH 5.5 after 24 hrs; format: functional, THP-1
Staphylococcus aureus [45] = test: Antimicrobial activity against Linezolid resistant hospital acquired methicillin-resistant Staphylococcus aureus SA238L after 24 hrs; format: functional
Staphylococcus aureus [46] = test: Antimicrobial activity against linezolid-susceptible Staphylococcus aureus SA040 infected in THP1 cells assessed as log reduction in bacterial count after 24 hrs; format: functional, THP-1; how it was run: as §2

Work on `CC(=O)NC[C@H]1CN(c2ccc(N3CCOCC3)c(F)c2)C(=O)O1` [LINEZOLID] yielded an Activity (Staphylococcus aureus [1]) of 10.15 mg/L, an EC50 (Staphylococcus aureus [2]) of 0.47 µg/mL (≈ 1.39 µM) and an Activity (Staphylococcus aureus [3]) of 4.55 mg/L. For the same compound, the MIC (Staphylococcus aureus [4]) was 1 µg/mL (≈ 2.96 µM), the log10cfu (Staphylococcus aureus [5]) was -0.69 and the MIC (Staphylococcus aureus [6]) was 1 µg/mL (≈ 2.96 µM). The EC50 (Staphylococcus aureus [7]) was 0.18 µg/mL (≈ 0.534 µM), the EC50 (Staphylococcus aureus [8]) was 0.84 µg/mL (≈ 2.49 µM) and the MIC (Staphylococcus aureus [9]) was 1 µg/mL (≈ 2.96 µM). It also gave a log10cfu (Staphylococcus aureus [10]) of -0.42, an EC50 (Staphylococcus aureus [11]) of 0.63 µg/mL (≈ 1.87 µM) and an Activity (Staphylococcus aureus [12]) of 2.77 mg/L. For the same compound, the EC50 (Staphylococcus aureus [13]) was 0.29 µg/mL (≈ 0.86 µM), the EC50 (Listeria monocytogenes [14]) was 0.62 µg/mL (≈ 1.84 µM) and the MIC (Staphylococcus aureus [15]) was 16 µg/mL (≈ 47.4 µM). It also gave an Activity (Legionella pneumophila [16]) of 5.14 mg/L, an Activity (Staphylococcus aureus [17]) of 4.27 mg/L and an EC50 (Staphylococcus aureus [18]) of 0.35 µg/mL (≈ 1.04 µM). For the same compound, the log10cfu (Staphylococcus aureus [19]) was -0.39, the EC50 (Staphylococcus aureus [20]) was 0.63 µg/mL (≈ 1.87 µM) and the EC50 (Staphylococcus aureus [21]) was 0.7 µg/mL (≈ 2.07 µM). For the same compound, the log10cfu (Staphylococcus aureus [22]) was -0.41, the EC50 (Staphylococcus aureus [23]) was 0.63 µg/mL (≈ 1.87 µM) and the Activity (Staphylococcus aureus [24]) was 2.26 mg/L. For the same compound, the Activity (Staphylococcus aureus [25]) was 4.27 mg/L, the EC50 (Legionella pneumophila [26]) was 8.45 µg/mL (≈ 25 µM) and the Activity (Staphylococcus aureus [27]) was 4.55 mg/L. The Activity (Staphylococcus aureus [28]) was 1.59 mg/L, the Activity (Staphylococcus aureus [29]) was 2.3 mg/L and the EC50 [30] was 2.99 µg/mL (≈ 8.86 µM). It also gave a log10cfu (Staphylococcus aureus [31]) of -0.69, an EC50 (Staphylococcus aureus [32]) of 0.7 µg/mL (≈ 2.07 µM) and an EC50 (Staphylococcus aureus [33]) of 0.4 µg/mL (≈ 1.19 µM). For the same compound, the Activity (Staphylococcus aureus [34]) was 2.95 mg/L, the log10cfu (Staphylococcus aureus [35]) was -0.37 and the MIC (Listeria monocytogenes [36]) was 1 µg/mL (≈ 2.96 µM). For the same compound, the Activity (Listeria monocytogenes [37]) was 5.47 mg/L, the EC50 (Staphylococcus aureus [38]) was 2.78 µg/mL (≈ 8.24 µM) and the MIC [39] was 1 µg/mL (≈ 2.96 µM). For the same compound, the Activity [40] was 0.49 mg/L, the MIC (Legionella pneumophila [41]) was 4 µg/mL (≈ 11.9 µM) and the Activity (Staphylococcus aureus [42]) was >100 mg/L. It also gave a log10cfu (Staphylococcus aureus [43]) of 0.27, an Activity (Staphylococcus aureus [44]) of 1.09 mg/L and an MIC (Staphylococcus aureus [45]) of 16 µg/mL (≈ 47.4 µM). It also gave a log10cfu (Staphylococcus aureus [46]) of -0.91.
